# Assay results reported in PubChem BioAssay AID651654 (Broad Institute, 2012).
# The campaign covered roughly 360,000 compounds. About 740 (0.21%) were called active. The sample as a whole holds a higher share of actives than the screen did. A number with no mark means an inactive call.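 The calls were made as follows: active = mean lysis activity across replicates of at least 80%, whatever share of replicates individually reach that level; inactive = mean lysis activity below 80%.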
# Test: fungicidal lysis via adenylate kinase leakage – AK release luminescence, single concentration, primary screen (AID 651654)
# Settings: C. neoformans lysis, 4 h, at 15 µM, hits give high values, normalised: neutral wells 0, clomiphene wells 100
# Method in brief: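 Material – log-phase Cryptococcus neoformans yeast cells · Input – 5 × 10^6 yeast cells/mL · Medium – fresh YPD growth medium · Doses – single compound concentration per well · Timing – static 4 h at 37 °C with compound, 1 h detection · Detection – adenylate kinase release luminescence · Read-out – signal increase indicating cell lysis · Control set – Clomiphene as positive lysis control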
row,SMILES,lysis activity
1,CNC(=O)C[C@H]1CC[C@H]2[C@H](COc3ccc(NC(=O)c4cc(C)on4)cc3C(=O)N2C)O1,83.7% (active)
2,COc1ccc(S(=O)(=O)N(C)C[C@@H]2Oc3ccc(NC(=O)CCC(F)(F)F)cc3C(=O)N([C@@H](C)CO)C[C@H]2C)cc1,2.26%
3,COc1cccc(C(=O)Nc2ccc3c(c2)C(=O)N(C)C[C@@H](OC)[C@@H](C)CN(C)[C@@H](C)CO3)c1,-1.94%
4,CO[C@@H]1CN(C)C(=O)c2cc(NC(C)=O)ccc2OC[C@H](C)N(CC2CCCCC2)C[C@@H]1C,-3.61%
5,CN1c2ccc(C3=CCCCC3)cc2[C@H]2[C@H](CCN2S(=O)(=O)c2ccccc2)[C@@H]1CO,0.27%
6,CO[C@@H]1CN(C)C(=O)c2cc(NC(=O)Nc3ccc(F)cc3)ccc2OC[C@@H](C)NC[C@@H]1C,-3.48%
7,C[C@@H]1CN([C@H](C)CO)C(=O)c2cccc(NS(=O)(=O)c3cn(C)cn3)c2O[C@H]1CN(C)CC1CC1,-3.67%
8,C[C@H]1CN([C@@H](C)CO)C(=O)c2cc(NC(=O)Cn3cnnn3)ccc2O[C@H]1CN(C)Cc1ccc(C(=O)O)cc1,-7.7%
9,COc1cccc(NC(=O)N2CC[C@@H]3[C@@H](CO)N(C)c4ccc(-c5cccc(F)c5)cc4[C@@H]32)c1,-11.2%
10,CCNC(=O)C[C@@H]1CC[C@H]2[C@@H](COc3ccc(NC(=O)Cc4cccs4)cc3C(=O)N2C)O1,-1.39%
11,COCC(=O)Nc1ccc2c(c1)OC[C@H](C)N(C(=O)Cc1ccccn1)C[C@H](C)[C@@H](OC)CN(C)C2=O,6.59%
12,C[C@H](CO)N1C[C@H](C)[C@H](CN(C)C(=O)Nc2ccc(C(F)(F)F)cc2)Oc2ccc(NC(=O)C3CC3)cc2C1=O,8.67%
13,O=C(C[C@@H]1C[C@@H]2c3cc(NS(=O)(=O)c4ccc(F)cc4)ccc3O[C@@H]2[C@@H](CO)O1)N1CCOCC1,-1.76%
14,CO[C@@H]1CN(C)C(=O)c2cc(NC(=O)Nc3cccc(F)c3)ccc2OC[C@H](C)N(C)C[C@@H]1C,98.7% (active)
15,CCC(=O)N(C)C[C@@H]1Oc2ncc(C#CCc3ccccc3)cc2C(=O)N([C@H](C)CO)C[C@H]1C,1.55%
16,CCCNC(=O)N1[C@@H]2c3cccc(=O)n3C[C@H]1[C@H](CO)[C@H]2C(=O)NCC(F)(F)F,-3.09%
17,O=C(Nc1ccccc1)N1C[C@H]2[C@@H](c3ccccc31)[C@@H](CO)N2Cc1cocn1,-2.69%
18,COc1ccccc1NC(=O)N[C@H]1CC[C@H](CCn2cc(-c3cccnc3)nn2)O[C@@H]1CO,-0.992%
19,COc1ccc(NC(=O)N[C@@H]2C=C[C@H](CC(=O)NC3CCC3)O[C@@H]2CO)cc1,-0.593%
20,COc1ccc(C#Cc2cnc3c(c2)C(=O)N([C@@H](C)CO)C[C@H](C)[C@@H](CN(C)CC2CCOCC2)O3)cc1,0.473%
21,C[C@H]1CN([C@@H](C)CO)S(=O)(=O)c2ccc(C3=CCCC3)cc2O[C@H]1CN(C)Cc1cccc(C(=O)O)c1,0.868%

row,SMILES,lysis activity
1,CCC(=O)Nc1ccc2c(c1)C(=O)N(C)C[C@H](OC)[C@H](C)CN(Cc1ccccc1F)[C@H](C)CO2,3.58%
2,CCCNC(=O)N1[C@@H]2Cn3c(ccc(-c4ccc(OC)cc4)c3=O)[C@H]1[C@@H](C(=O)NC1CCC1)[C@@H]2CO,0.95%
3,O=C(CN1CCOCC1)NC[C@@H]1N[C@@H](CO)[C@@H]1c1ccc(-c2ccccc2)cc1,4.94%
4,COc1cccc(S(=O)(=O)Nc2ccc3c(c2)[C@@H]2C[C@@H](CC(=O)NC4CCCCC4)O[C@H](CO)[C@@H]2O3)c1,2.9%
5,C/C=C/c1ccc2c(c1)O[C@H](CN(C)C(=O)Nc1ccc(OC)cc1)[C@@H](C)CN([C@H](C)CO)S2(=O)=O,-3.44%
6,C[C@@H]1CN([C@H](C)CO)C(=O)c2cc(NC(=O)CCCCCC(=O)Nc3ccccc3N)ccc2O[C@@H]1CN(C)Cc1ccncc1,0.608%
7,CO[C@H]1CN(C)C(=O)c2cc(NC(=O)Nc3cccc(F)c3)ccc2OC[C@@H](C)N(C)C[C@H]1C,18.3%
8,C/C=C/c1cnc2c(c1)C(=O)N([C@@H](C)CO)C[C@@H](C)[C@H](CN(C)Cc1cncnc1)O2,-1.92%
9,CNC[C@H]1Oc2cc(C#Cc3ccccn3)ccc2S(=O)(=O)N([C@H](C)CO)C[C@@H]1C,-3.09%
10,COc1ccc(S(=O)(=O)N2C[C@H](O)COC[C@@H]3O[C@H](CC(=O)NCCN4CCCCC4)CC[C@H]32)cc1,0.16%
11,C[C@H](CO)N1C[C@H](C)[C@@H](CN(C)C(=O)C2CCOCC2)Oc2cc(-c3ccc(C(=O)N(C)C)cc3)ccc2S1(=O)=O,-2.86%
12,CC(C)NC(=O)N[C@@H]1C=C[C@@H](CC(=O)N2CCCCC2)O[C@@H]1CO,1.39%
13,CCCNC(=O)Nc1ccc2c(c1)OC[C@H](C)N(Cc1ccccc1)C[C@H](C)[C@H](OC)CN(C)C2=O,-0.367%
14,CCN(C[C@H]1[C@H](c2ccccc2)[C@H](CO)N1C(=O)C1CC1)C(=O)NC1CCCC1,3.3%
15,COc1cccc(NC(=O)C[C@H]2CC[C@@H]3[C@@H](COc4ccc(NC(=O)C5CCOCC5)cc4C(=O)N3C)O2)c1,1.2%
16,C/C=C/c1ccc2c(c1)O[C@@H](CN(C)C(=O)NC1CCCC1)[C@@H](C)CN([C@H](C)CO)S2(=O)=O,-13.9%
17,Cc1cc(C(=O)Nc2ccc3c(c2)C(=O)N(C)[C@@H]2CC[C@@H](CC(=O)NC4CCCC4)O[C@@H]2CO3)no1,1.38%
18,O=C(C[C@@H]1C[C@H]2c3cc(NC(=O)C4CCOCC4)ccc3O[C@H]2[C@@H](CO)O1)NCCN1CCCCC1,60.8%
19,CN(C)C(=O)C[C@H]1CC[C@@H](NC(=O)C2CC2)[C@@H](CO)O1,-0.137%
20,COc1ccc(C2=Nc3ccccc3NC(=O)C2N(C(=O)c2cc3ccccc3[nH]2)c2ccccc2)cc1 (configuration not stated),101% (active)
21,Cc1cccc(CN(C)C[C@@H]2OCc3cn(nn3)CCCC(=O)N([C@@H](C)CO)C[C@H]2C)c1,-1.37%
